Active and inactive are the calls of the source. The calls are words filed in the database; no cut-off is given here.
How the values were obtained:
[1] = Cytotoxicity against human L02 cells incubated for 72 hrs by MTT assay; format: toxicity, cell-based
In short: (§1)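 Cells seeded at 4000/well, incubated overnight, then exposed to a range of concentrations, or DMSO vehicle, for 72 h. MTT (5 mg/mL solution) added for 4 h and formazan dissolved in DMSO. Absorbance read at 570 nm, and IC50 derived from the curves. Tumor lines were grown in RPMI 1640; HUVEC, HaCaT and LO2 were grown in DMEM, each with 10% FBS at 37 °C and 5% CO2.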

[2] = Cytotoxicity against HUVEC incubated for 72 hrs by MTT assay; format: toxicity, cell-based; conditions: human, HUVEC cells; in short: as §1
[3] = Cytotoxicity against human HaCaT cells incubated for 72 hrs by MTT assay; format: toxicity, cell-based; in short: as §1
NCI-H460 [4] = assay: Cytotoxicity against human NCI-H460 cells incubated for 72 hrs by MTT assay; format: functional, cell-based; conditions: NCI-H460, 72 h; in short: as §1
MDA-MB-231 = assay: Cytotoxicity against human MDA-MB-231 cells incubated for 72 hrs by MTT assay; format: functional, cell-based; conditions: MDA-MB-231, 72 h; in short: as §1
[5] = Octanol-water partition coefficient, logD of the compound in PBS at pH 7.4 by liquid chromatography based mass spectrometric analysis; format: physicochemical
In short: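 Shake-flask method: 3.0 mg compound dissolved in PBS-saturated n-octanol and rotated 24 h at room temperature. The octanol phase was then mixed with octanol-saturated PBS, rotated another 24 h and centrifuged. Both phases quantified by LC-MS against a standard curve, and log P = log(C octanol/C water).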

NCI-H1975 [6] = assay: Cytotoxicity against human NCI-H1975 cells incubated for 72 hrs by MTT assay; format: functional, cell-based; conditions: NCI-H1975, 72 h; in short: as §1
SW-620 = assay: Cytotoxicity against human SW-620 cells incubated for 72 hrs by MTT assay; format: functional, cell-based; conditions: SW-620, 72 h; in short: as §1
HCT-116 = assay: Cytotoxicity against human HCT-116 cells incubated for 72 hrs by MTT assay; format: functional, cell-based; conditions: HCT-116, 72 h; in short: as §1
HT-29 = assay: Cytotoxicity against human HT-29 cells incubated for 72 hrs by MTT assay; format: functional, cell-based; conditions: HT-29, 72 h; in short: as §1
NCI-H460 [7] = assay: Induction of apoptosis in human NCI-H460 cells assessed as viable cells at 1 uM measured after 48 hrs by Annexin V-FITC/PI staining method (reference value: 86.4%); format: functional; conditions: read-out: Activity
[8] = Toxicity in BALB/c nude mouse xenografted with human NCI-H1975 cells assessed as morphological change in liver at 0.2 mg/kg administered ip, qd for 2 weeks; conditions: in vivo, 336 h
[9] = Toxicity in BALB/c nude mouse xenografted with human NCI-H1975 cells assessed as morphological change in lung at 0.2 mg/kg administered ip, qd for 2 weeks; conditions: in vivo, 336 h
[10] = Toxicity in BALB/c nude mouse xenografted with human NCI-H1975 cells assessed as reduction of cytoplasmic vacuoles at 0.2 mg/kg administered ip, qd for 2 weeks; conditions: in vivo, 336 h
NCI-H460 [11] = assay: Induction of apoptosis in human NCI-H460 cells assessed as viable cells at 0.1 uM measured after 48 hrs by Annexin V-FITC/PI staining method (reference value: 86.4%); format: functional; conditions: read-out: Activity
NCI-H460 [12] = assay: Induction of apoptosis in human NCI-H460 cells assessed as necrotic cells at 0.1 uM measured after 48 hrs by Annexin V-FITC/PI staining method (reference value: 1.59%); format: functional
[13] = Toxicity in BALB/c nude mouse xenografted with human NCI-H1975 cells assessed as morphological change in heart at 0.2 mg/kg administered ip, qd for 2 weeks; conditions: in vivo, 336 h
NCI-H460 [14] = assay: Induction of apoptosis in human NCI-H460 cells assessed as necrotic cells at 1 uM measured after 48 hrs by Annexin V-FITC/PI staining method (reference value: 1.59%); format: functional
NCI-H460 [15] = assay: Induction of apoptosis in human NCI-H460 cells assessed as late apoptotic cells at 0.1 uM measured after 48 hrs by Annexin V-FITC/PI staining method (reference value: 8.57%); format: functional
NCI-H460 [16] = assay: Induction of apoptosis in human NCI-H460 cells assessed as early apoptotic cells at 0.1 uM measured after 48 hrs by Annexin V-FITC/PI staining method (reference value: 3.46%); format: functional
NCI-H460 [17] = assay: Induction of ROS accumulation in human NCI-H460 cells measured upto 100 nM after 42 to 48 hrs by DCFH-DA staining based flow cytometric analysis; format: functional, cell-based; conditions: time 42-48 hrs
In short: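 NCI-H460 cells exposed for 42 h or 48 h, then suspended in 1% BSA DPBS. DCFH-DA (from a 10 mM stock) added and incubated 30 min in the dark, followed by washing. DCF fluorescence taken from flow-cytometry histograms and expressed as percentage relative to untreated control.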

NCI-H460 [18] = assay: Induction of apoptosis in human NCI-H460 cells assessed as early apoptotic cells at 0.01 uM measured after 48 hrs by Annexin V-FITC/PI staining method (reference value: 3.46%); format: functional
[19] = Toxicity in BALB/c nude mouse xenografted with human NCI-H1975 cells assessed as irregular spermatogenic tubules at 0.2 mg/kg administered ip, qd for 2 weeks; conditions: in vivo, 336 h
NCI-H460 [20] = assay: Down regulation of RNA polymerase II in human NCI-H460 cells measured after 48 hrs by Western blotting analysis; format: functional, cell-based
In short: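 NCI-H460 cells treated for 48 h, harvested by trypsinization and lysed on ice in NP-40 buffer (50 mmol/L Tris pH 8.0, 150 mmol/L NaCl, 1% NP-40). Protein quantified by BCA and resolved by SDS-PAGE. Blots probed for RNA Pol II (1:1000), with GAPDH as loading control, and detected by chemiluminescence.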

NCI-H460 [21] = assay: Induction of apoptosis in human NCI-H460 cells assessed as late apoptotic cells at 1 uM measured after 48 hrs by Annexin V-FITC/PI staining method (reference value: 8.57%); format: functional
[22] = Stability in mouse serum measured after 8 hrs by HPLC analysis; format: ADME, cell-free
[23] = Toxicity in BALB/c nude mouse xenografted with human NCI-H1975 cells assessed as degeneration of inter tube connective tissue at 0.2 mg/kg administered ip, qd for 2 weeks; conditions: in vivo, 336 h
[24] = Toxicity in BALB/c nude mouse xenografted with human NCI-H1975 cells assessed as reduction of cytoplasmic nuclei at 0.2 mg/kg administered ip, qd for 2 weeks; conditions: in vivo, 336 h
NCI-H460 [25] = assay: Induction of mitochondrial membrane potential loss in human NCI-H460 cells by flow cytometric analysis; format: functional, cell-based
In short: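 Treated NCI-H460 cells suspended in 1% BSA DPBS and stained with TMRE (from a 1 mM stock) for 20 min in the dark. Cells then washed and resuspended in 1% BSA DPBS. Relative TMRE fluorescence intensity taken as the readout of membrane potential.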

NCI-H460 [26] = assay: Induction of apoptosis in human NCI-H460 cells assessed as early apoptotic cells at 1 uM measured after 48 hrs by Annexin V-FITC/PI staining method (reference value: 3.46%); format: functional
[27] = Toxicity in BALB/c nude mouse xenografted with human NCI-H1975 cells assessed as decreased spermatogenic cells at 0.2 mg/kg administered ip, qd for 2 weeks; conditions: in vivo, 336 h
[28] = Toxicity in BALB/c nude mouse xenografted with human NCI-H1975 cells assessed as morphological change in kidney at 0.2 mg/kg administered ip, qd for 2 weeks; conditions: in vivo, 336 h
NCI-H460 [29] = assay: Induction of apoptosis in human NCI-H460 cells assessed as viable cells at 0.01 uM measured after 48 hrs by Annexin V-FITC/PI staining method (reference value: 86.4%); format: functional; conditions: read-out: Activity
NCI-H1975 [30] = assay: Antitumor activity against human NCI-H1975 cells xenografted in BALB/c nude mouse assessed as tumor growth inhibition at 0.2 mg/kg, ip, qd for 2 weeks relative to control; conditions: NCI-H1975, 336 h, read-out: TGI
NCI-H460 [31] = assay: Induction of apoptosis in human NCI-H460 cells assessed as necrotic cells at 0.01 uM measured after 48 hrs by Annexin V-FITC/PI staining method (reference value: 1.59%); format: functional
NCI-H460 [32] = assay: Induction of apoptosis in human NCI-H460 cells assessed as late apoptotic cells at 0.01 uM measured after 48 hrs by Annexin V-FITC/PI staining method (reference value: 8.57%); format: functional

## CC(C)[C@]12O[C@H]1[C@@H]1O[C@]13[C@]1(O[C@H]1C[C@H]1C4=C(CC[C@@]13C)C(=O)OC4)[C@@H]2OC(=O)CCC(=O)O[C@@H]1O[C@H](CO)[C@@H](O)[C@H](O)[C@H]1O
[1]
  IC50 at 72 h: 1380 nM
[2]
  IC50 at 72 h: 8140 nM
[3]
  IC50 at 72 h: 1630 nM
NCI-H460 [4]
  IC50: 2720 nM
MDA-MB-231
  IC50: 2280 nM
[5]
  logD: -0.558
NCI-H1975 [6]
  IC50: 1860 nM
SW-620
  IC50: 5510 nM
HCT-116
  IC50: 2350 nM
HT-29
  IC50: 2890 nM

## CC(C)[C@]12O[C@H]1[C@@H]1O[C@]13[C@]1(O[C@H]1C[C@H]1C4=C(CC[C@@]13C)C(=O)OC4)[C@@H]2OC(=O)CCC(=O)O[C@H]1O[C@H](CO)[C@@H](O)[C@H](O)[C@H]1O
[1]
  IC50 at 72 h: 2150 nM
[2]
  IC50 at 72 h: 5680 nM
[3]
  IC50 at 72 h: 4300 nM
NCI-H460 [4]
  IC50: 4080 nM
MDA-MB-231
  IC50: 4420 nM
NCI-H1975 [6]
  IC50: 3420 nM
SW-620
  IC50: 3860 nM
HCT-116
  IC50: 1900 nM
HT-29
  IC50: 5370 nM

## CC(C)[C@]12O[C@H]1[C@@H]1O[C@]13[C@]1(O[C@H]1C[C@H]1C4=C(CC[C@@]13C)C(=O)OC4)[C@@H]2O [TRIPTOLIDE]
NCI-H460 [7]
  viability at 1 µM: 25.1%
[8]
  Activity: Non-Toxic
[9]
  Activity: Non-Toxic
[10]
  Activity: Toxic
[1]
  IC50 at 72 h: 16 nM
NCI-H460 [11]
  viability at 0.1 µM: 29.5%
[2]
  IC50 at 72 h: 44 nM
[3]
  IC50 at 72 h: 27 nM
NCI-H460 [4]
  IC50: 14 nM
NCI-H460 [12]
  Activity: 3.85%
[13]
  Activity: Non-Toxic
MDA-MB-231
  IC50: 51 nM
NCI-H460 [14]
  Activity: 2.34%
NCI-H460 [15]
  Activity: 24.4%
NCI-H460 [16]
  Activity: 42.2%
NCI-H460 [17]
  Activity: Active
NCI-H460 [18]
  Activity: 6.84%
[19]
  Activity: Toxic
[5]
  logD: -0.56
NCI-H460 [20]
  Activity: Active
NCI-H1975 [6]
  IC50: 2 nM
NCI-H460 [21]
  Activity: 5.7%
SW-620
  IC50: 163 nM
[22]
  Stability: Unstable
[23]
  Activity: Toxic
[24]
  Activity: Toxic
NCI-H460 [25]
  Activity: Active
HCT-116
  IC50: 46 nM
HT-29
  IC50: 47 nM
NCI-H460 [26]
  Activity: 56.8%
[27]
  Activity: Toxic
[28]
  Activity: Non-Toxic
NCI-H460 [29]
  viability at 0.01 µM: 87.8%
NCI-H1975 [30]
  inhibition in vivo at 0.2 mg/kg: 28.6%
NCI-H460 [31]
  Activity: 2.2%
NCI-H460 [32]
  Activity: 3.17%

Reference: ChEMBL document CHEMBL5104115, “Design, synthesis of novel triptolide-glucose conjugates targeting glucose Transporter-1 and their selective antitumor effect” (Eur J Med Chem, 2022)
